The target in assay [1] is Serine/threonine-protein kinase PLK1 (Homo sapiens) (UniProt P53350). Nature of the assay: Inhibition of PLK1 at 1 uM relative to control.
The target of assay [2] is Serine/threonine-protein kinase B-raf (Homo sapiens, UniProt P15056, V600E). Nature of the assay: Inhibition of BRAF V600E mutant. An outline of the steps:
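Purified, isolated V600E BRAF enzyme assayed in vitro; potency reported as IC50.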

For assay [3], the target named is Cyclin-dependent kinase 2 (Homo sapiens) (UniProt P24941). Nature of the assay: Inhibition of CDK2/cyclin A at 1 uM relative to control.
Assay [4] has as its target Serine/threonine-protein kinase PAK 6 (Homo sapiens) (UniProt Q9NQU5). As to the kind of experiment: Inhibition of PAK6 at 1 uM relative to control.
Assay [5] deals with T1, Dual specificity tyrosine-phosphorylation-regulated kinase 2 (Homo sapiens) (UniProt Q92630).
T1 sequence (whole entry): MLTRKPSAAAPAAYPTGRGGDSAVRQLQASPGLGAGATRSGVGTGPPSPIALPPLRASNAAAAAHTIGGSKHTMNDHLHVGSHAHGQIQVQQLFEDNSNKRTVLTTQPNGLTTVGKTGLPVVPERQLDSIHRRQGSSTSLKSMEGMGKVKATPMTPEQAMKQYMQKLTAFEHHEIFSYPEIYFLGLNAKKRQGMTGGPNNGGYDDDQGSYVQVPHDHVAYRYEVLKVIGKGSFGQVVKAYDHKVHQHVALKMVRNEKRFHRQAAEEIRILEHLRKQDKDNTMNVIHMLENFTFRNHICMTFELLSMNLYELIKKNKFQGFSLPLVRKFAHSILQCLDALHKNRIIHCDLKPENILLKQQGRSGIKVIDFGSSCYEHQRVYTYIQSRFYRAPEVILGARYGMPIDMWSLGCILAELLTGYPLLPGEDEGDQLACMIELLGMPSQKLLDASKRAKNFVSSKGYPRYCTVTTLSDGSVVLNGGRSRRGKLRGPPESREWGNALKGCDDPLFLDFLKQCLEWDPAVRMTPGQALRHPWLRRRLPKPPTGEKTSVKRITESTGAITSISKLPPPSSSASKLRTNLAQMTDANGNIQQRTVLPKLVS
Nature of the assay: Inhibition of DYRK2 at 1 uM relative to control.

The target of assay [6] is Serine/threonine-protein kinase PAK 4 (Homo sapiens) (UniProt O96013). As to the kind of experiment: Inhibition of PAK4 at 1 uM relative to control.
For assay [7], the target named is Serine/threonine-protein kinase Nek7 (Homo sapiens) (UniProt Q8TDX7). Nature of the assay: Inhibition of NEK7 at 1 uM relative to control.
In assay [8] the target is MAP kinase-activated protein kinase 3 (Homo sapiens) (UniProt Q16644). Nature of the assay: Inhibition of MAPKAP-K3 at 1 uM relative to control.
For assay [9], the target named is T2, Inhibitor of nuclear factor kappa-B kinase subunit beta (Homo sapiens) (UniProt O14920).
T2 sequence (whole entry): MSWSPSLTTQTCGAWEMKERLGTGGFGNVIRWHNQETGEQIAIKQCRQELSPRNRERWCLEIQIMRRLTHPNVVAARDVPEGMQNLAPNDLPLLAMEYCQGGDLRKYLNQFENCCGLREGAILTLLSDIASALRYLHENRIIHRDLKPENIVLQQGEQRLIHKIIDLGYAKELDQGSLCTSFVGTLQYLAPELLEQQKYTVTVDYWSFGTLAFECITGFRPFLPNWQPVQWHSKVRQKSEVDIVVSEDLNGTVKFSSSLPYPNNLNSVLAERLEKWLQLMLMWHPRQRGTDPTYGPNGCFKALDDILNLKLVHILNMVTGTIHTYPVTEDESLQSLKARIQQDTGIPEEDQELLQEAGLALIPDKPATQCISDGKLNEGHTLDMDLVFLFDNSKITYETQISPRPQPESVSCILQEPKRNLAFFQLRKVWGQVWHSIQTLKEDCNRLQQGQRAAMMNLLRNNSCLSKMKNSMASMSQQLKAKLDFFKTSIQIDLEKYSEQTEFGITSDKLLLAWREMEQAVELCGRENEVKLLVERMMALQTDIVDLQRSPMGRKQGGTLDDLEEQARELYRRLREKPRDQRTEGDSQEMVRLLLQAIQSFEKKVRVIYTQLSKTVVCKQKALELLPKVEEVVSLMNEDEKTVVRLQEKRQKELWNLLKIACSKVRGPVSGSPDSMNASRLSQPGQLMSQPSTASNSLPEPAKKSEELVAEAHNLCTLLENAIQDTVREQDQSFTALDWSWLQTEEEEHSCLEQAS
Nature of the assay: Inhibition of IKK-beta at 1 uM relative to control.

Assay [10] deals with RAC-alpha serine/threonine-protein kinase (Homo sapiens) (UniProt P31749). As to the kind of experiment: Inhibition of PKBalpha at 1 uM relative to control.
For assay [11], the target named is Ribosomal protein S6 kinase beta-1 (Homo sapiens) (UniProt P23443). As to the kind of experiment: Inhibition of S6K1 at 1 uM relative to control.
For assay [12], the target named is T3, Aurora kinase C (Homo sapiens) (UniProt Q9UQB9).
T3 sequence (whole entry): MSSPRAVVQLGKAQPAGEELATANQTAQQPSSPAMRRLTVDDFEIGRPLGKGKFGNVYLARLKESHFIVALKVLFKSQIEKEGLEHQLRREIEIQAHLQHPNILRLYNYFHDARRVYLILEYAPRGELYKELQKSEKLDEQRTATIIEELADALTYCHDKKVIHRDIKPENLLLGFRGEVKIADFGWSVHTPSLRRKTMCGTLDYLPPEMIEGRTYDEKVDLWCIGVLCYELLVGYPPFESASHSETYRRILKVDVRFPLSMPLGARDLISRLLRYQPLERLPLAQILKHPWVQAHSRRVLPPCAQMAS
Nature of the assay: Inhibition of Aurora C at 1 uM relative to control.

In assay [13] the target is T4, Protein kinase C zeta type (Homo sapiens) (UniProt Q05513).
T4 sequence (whole entry): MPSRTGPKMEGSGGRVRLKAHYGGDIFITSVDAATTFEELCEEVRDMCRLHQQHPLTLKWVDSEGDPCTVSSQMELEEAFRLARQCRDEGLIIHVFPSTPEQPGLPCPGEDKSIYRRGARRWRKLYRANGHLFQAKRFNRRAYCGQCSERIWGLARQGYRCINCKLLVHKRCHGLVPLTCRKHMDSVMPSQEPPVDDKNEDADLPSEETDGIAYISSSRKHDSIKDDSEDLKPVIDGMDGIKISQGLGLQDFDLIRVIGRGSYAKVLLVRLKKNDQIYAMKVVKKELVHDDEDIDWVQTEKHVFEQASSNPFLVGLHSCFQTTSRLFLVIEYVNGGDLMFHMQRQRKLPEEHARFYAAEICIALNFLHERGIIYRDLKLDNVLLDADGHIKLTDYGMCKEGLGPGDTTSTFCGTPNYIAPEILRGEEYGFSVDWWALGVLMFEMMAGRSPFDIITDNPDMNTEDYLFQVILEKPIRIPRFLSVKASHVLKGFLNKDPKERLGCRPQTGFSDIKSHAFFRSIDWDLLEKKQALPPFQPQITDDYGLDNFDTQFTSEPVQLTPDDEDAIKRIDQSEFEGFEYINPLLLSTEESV
Nature of the assay: Inhibition of PKCzeta at 1 uM relative to control.

Assay [14] is described as follows: Inhibition of CK1 at 1 uM relative to control.

The values that follow come from ChEMBL document CHEMBL1136991, “Novel potent BRAF inhibitors: toward 1 nM compounds through optimization of the central phenyl ring” (J Med Chem, 2009).

Bounds are passed on as bounds.

Chain of MAP kinase-activated protein kinase 3 (Homo sapiens) (Q16644 whole entry, looked up): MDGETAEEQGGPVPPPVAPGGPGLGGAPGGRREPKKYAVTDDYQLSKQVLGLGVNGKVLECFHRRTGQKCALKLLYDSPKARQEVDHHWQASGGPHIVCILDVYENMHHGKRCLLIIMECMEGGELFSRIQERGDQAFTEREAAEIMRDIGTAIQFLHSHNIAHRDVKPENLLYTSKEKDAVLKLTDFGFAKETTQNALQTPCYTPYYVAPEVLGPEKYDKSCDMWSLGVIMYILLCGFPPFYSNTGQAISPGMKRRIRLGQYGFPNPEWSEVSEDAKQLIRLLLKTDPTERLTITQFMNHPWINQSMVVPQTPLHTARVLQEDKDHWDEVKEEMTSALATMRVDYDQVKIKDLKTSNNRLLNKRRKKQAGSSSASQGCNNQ
Chain of Serine/threonine-protein kinase B-raf (P15056 2-766 V600E limits assumed): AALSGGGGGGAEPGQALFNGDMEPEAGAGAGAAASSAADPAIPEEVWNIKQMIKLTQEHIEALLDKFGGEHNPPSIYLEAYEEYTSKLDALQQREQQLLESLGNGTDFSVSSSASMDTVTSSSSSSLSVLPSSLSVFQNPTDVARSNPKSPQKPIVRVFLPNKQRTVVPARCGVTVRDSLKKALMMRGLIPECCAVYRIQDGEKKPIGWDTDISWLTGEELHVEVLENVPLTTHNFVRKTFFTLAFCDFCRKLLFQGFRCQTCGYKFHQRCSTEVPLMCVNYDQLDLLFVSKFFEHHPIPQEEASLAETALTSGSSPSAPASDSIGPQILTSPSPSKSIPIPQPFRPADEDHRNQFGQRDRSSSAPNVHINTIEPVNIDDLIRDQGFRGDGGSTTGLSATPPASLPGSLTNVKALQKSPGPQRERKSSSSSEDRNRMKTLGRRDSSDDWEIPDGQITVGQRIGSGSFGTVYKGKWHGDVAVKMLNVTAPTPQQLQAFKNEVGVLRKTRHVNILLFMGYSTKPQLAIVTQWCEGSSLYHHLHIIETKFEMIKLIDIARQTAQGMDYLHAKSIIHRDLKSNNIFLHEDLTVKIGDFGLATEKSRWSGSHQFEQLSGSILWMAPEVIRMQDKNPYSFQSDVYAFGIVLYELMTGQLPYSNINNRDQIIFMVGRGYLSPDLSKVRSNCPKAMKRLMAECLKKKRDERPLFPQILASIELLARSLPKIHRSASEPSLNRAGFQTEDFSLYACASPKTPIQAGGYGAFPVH
Chain of Serine/threonine-protein kinase PAK 6 (Homo sapiens) (Q9NQU5 whole entry, looked up): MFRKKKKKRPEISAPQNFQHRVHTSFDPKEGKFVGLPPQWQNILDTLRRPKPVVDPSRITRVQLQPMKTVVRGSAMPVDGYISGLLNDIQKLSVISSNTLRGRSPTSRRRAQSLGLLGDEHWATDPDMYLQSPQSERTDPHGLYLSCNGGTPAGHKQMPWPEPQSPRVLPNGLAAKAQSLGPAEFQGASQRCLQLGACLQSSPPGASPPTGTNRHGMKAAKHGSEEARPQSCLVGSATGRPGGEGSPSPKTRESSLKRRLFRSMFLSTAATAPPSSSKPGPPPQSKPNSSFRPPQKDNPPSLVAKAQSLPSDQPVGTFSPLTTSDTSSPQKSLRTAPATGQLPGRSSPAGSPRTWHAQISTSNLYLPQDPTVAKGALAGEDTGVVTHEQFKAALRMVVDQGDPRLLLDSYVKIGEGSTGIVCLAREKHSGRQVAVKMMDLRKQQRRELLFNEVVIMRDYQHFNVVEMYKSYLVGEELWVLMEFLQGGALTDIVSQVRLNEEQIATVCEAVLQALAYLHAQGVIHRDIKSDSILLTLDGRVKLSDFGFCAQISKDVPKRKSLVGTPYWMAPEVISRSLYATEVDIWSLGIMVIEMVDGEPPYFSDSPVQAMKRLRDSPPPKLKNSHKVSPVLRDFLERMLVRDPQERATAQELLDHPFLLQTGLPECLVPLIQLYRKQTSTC
Chain of RAC-alpha serine/threonine-protein kinase (Homo sapiens) (P31749 whole entry): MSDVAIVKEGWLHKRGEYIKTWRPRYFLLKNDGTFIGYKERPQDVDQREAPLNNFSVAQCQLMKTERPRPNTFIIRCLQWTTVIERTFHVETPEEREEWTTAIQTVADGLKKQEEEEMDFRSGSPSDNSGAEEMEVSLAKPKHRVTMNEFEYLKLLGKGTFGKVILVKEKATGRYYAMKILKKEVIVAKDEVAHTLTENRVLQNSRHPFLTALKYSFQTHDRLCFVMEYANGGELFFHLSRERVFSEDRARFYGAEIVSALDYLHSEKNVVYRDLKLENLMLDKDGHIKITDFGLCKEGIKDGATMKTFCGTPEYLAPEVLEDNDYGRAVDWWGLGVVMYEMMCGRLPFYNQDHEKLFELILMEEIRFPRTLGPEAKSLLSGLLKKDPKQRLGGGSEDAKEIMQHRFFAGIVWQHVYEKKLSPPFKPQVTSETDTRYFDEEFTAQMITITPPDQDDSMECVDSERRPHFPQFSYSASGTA
Chain of Serine/threonine-protein kinase Nek7 (Homo sapiens) (Q8TDX7 whole entry, looked up): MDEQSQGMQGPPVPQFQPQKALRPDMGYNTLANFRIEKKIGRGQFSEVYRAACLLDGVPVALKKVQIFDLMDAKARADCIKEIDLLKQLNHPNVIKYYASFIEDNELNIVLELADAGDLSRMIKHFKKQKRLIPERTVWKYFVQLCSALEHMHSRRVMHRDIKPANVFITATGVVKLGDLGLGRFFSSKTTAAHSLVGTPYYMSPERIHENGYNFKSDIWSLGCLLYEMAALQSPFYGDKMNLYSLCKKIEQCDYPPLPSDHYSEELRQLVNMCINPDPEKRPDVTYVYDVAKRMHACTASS
Chain of Serine/threonine-protein kinase PAK 4 (Homo sapiens) (O96013 whole entry, looked up): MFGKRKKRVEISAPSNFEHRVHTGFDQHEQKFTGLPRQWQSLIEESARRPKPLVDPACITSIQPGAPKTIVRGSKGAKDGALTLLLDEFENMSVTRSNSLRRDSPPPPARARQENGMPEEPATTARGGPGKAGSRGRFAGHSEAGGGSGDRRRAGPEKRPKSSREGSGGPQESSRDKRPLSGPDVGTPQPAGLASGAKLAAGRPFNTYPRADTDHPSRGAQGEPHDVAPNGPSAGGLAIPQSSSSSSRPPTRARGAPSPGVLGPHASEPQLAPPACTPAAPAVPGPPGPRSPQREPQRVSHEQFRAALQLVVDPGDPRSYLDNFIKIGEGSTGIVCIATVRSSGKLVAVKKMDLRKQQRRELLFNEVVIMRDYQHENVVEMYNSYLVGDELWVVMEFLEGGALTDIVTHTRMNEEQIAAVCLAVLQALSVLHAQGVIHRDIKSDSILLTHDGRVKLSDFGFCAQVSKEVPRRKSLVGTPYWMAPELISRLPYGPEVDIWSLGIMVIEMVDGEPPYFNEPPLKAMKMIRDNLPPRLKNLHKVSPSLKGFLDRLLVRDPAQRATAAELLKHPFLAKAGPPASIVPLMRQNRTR
Chain of Ribosomal protein S6 kinase beta-1 (Homo sapiens) (P23443 whole entry, looked up): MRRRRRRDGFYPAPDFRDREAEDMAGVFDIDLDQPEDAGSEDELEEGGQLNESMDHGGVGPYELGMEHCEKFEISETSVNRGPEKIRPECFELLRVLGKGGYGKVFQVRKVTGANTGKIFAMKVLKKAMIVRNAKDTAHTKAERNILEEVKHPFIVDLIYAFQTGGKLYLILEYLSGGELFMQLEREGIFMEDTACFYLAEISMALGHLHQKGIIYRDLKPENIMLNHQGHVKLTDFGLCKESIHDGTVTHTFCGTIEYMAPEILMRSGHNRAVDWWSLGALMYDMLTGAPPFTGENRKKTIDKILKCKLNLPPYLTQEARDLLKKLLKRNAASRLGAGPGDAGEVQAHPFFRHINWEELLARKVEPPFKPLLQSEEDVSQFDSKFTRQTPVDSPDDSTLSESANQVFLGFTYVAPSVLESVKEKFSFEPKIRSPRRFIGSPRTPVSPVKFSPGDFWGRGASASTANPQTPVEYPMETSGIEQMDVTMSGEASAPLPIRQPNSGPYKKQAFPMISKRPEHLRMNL
Chain of Serine/threonine-protein kinase PLK1 (Homo sapiens) (P53350 whole entry): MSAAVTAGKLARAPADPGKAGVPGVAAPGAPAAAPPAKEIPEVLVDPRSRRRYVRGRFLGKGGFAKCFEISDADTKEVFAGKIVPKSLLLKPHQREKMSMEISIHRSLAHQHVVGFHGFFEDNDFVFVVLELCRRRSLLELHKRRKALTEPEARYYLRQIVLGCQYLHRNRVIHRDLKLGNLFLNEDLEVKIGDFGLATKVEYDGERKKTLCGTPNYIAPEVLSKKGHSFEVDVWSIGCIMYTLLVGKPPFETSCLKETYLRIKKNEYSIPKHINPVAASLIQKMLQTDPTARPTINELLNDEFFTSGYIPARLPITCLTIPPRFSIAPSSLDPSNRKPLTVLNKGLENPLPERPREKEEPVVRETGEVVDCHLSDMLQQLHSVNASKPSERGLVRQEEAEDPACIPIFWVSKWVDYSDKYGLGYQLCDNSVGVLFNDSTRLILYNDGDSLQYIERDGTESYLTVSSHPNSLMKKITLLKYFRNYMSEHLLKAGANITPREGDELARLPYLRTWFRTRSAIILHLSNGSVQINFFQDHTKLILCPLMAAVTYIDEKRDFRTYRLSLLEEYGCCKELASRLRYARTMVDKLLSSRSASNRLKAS

As a reminder, the IC50 is the concentration at which inhibition is half-maximal. A higher IC50 goes with weaker potency. `CSc1cc(Oc2ccnc3[nH]c(=O)[nH]c23)ccc1NC(=O)Nc1cccc(C(F)(F)F)c1`: the residual activity was 100% in assay [1]; 100% in [3]; 100% in [4]; 100% in assay [5]; 75% in [6]; 100% in assay [7]. For the same compound, the residual activity in assay [8] is 100%; in [9] it was 100%; in assay [10], 100%; in assay [11], 100%; in assay [12] it was 50%; in assay [13], 75%. The residual activity in [14] came to 75%. Inhibition in [2] was half-maximal at 0.001 µM (IC50).

As for `O=C(Nc1cc(C(F)(F)F)ccc1F)Nc1ccc(Oc2ccnc3[nH]c(=O)[nH]c23)c2ccccc12`, the residual activity in [1] amounted to 100%; in [3], 100%; in assay [4] it was 100%; in assay [5], 100%; in assay [6], 75%; in assay [7] it was 100%. For the same compound, the residual activity was 100% in assay [8]; 100% in assay [9]; 100% in assay [10]; 75% in assay [11]; < 25% in assay [12]; 75% in [13]. In assay [14], this compound registered a residual activity of 100%. The compound further returned an IC50 in assay [2] of 0.037 µM.

For the compound `CC(C)(C)c1cccc(NC(=O)Nc2ccc(Oc3ccnc4[nH]c(=O)[nH]c34)c3ccccc23)c1`, the residual activity in assay [1] is 75%; in assay [3], 100%; in assay [4], 75%; in [5] it was 100%; in assay [6], 75%; in assay [7] it was 75%. The residual activity turned out to be 100% in assay [8]; 75% in assay [9]; 75% in assay [10]; 100% in assay [11]; 75% in assay [12]; 75% in [13]. In assay [14], this compound had a residual activity of 75%. In assay [2], the half-inhibitory concentration (IC50) came to 0.079 µM.
